Here are results for 1 molecule from ChEMBL document CHEMBL2311539, “3,6-Diamino-4-(2-halophenyl)-2-benzoylthieno[2,3-b]pyridine-5-carbonitriles are selective inhibitors of Plasmodium falciparum glycogen synthase kinase-3” (J Med Chem, 2013).

A value given as a limit tells only on which side of the number the result lay.

The target of assay [1] is Calcium/calmodulin-dependent protein kinase type 1 (Homo sapiens) (UniProt Q14012). Briefly: Inhibition of CAMK1 (unknown origin) at 10 uM. The essentials:
(§1)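 Dundee human kinase selectivity panel (77 kinases); test compound at 1 and 10 μM, percentage kinase inhibition recorded.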

A short description of assay [2]: Inhibition of Plasmodium falciparum recombinant GSK-3 by radiometric protein kinase assay. The procedure, abridged: (§2)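 His6-tagged recombinant GSK-3 expressed in E. coli (TOP10/pBAD-Thio-TOPO for P. falciparum and T. gondii, arabinose-induced; BL21(DE3)-pRARE2/pET15 for C. parvum, IPTG at 15 °C), Ni-NTA purified. Assayed with 40 μM GS-1 phosphopeptide, 15 μM γ-33P-ATP in pH 7.5 Tris buffer with MgCl2, EGTA, DTT, heparin, BSA; 30 min, 30 °C; P81 paper, phosphoric acid washes, scintillation counting. DMSO controls; dose-response IC50, triplicate points.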

For assay [3], the target named is Mitogen-activated protein kinase 14 (Homo sapiens) (UniProt Q16539). As to the kind of experiment: Inhibition of P38alpha MAPK (unknown origin) at 10 uM. The procedure, abridged: as §1
Assay [4] deals with RAC-alpha serine/threonine-protein kinase (Homo sapiens) (UniProt P31749). As to the kind of experiment: Inhibition of PKB alpha (unknown origin) at 10 uM. The procedure, abridged:
as §1

Assay [5] in a line: Inhibition of Toxoplasma gondii recombinant His6-tagged GSK-3 expressed in Escherichia coli using GS-1 peptide as substrate after 30 mins by scintillation counting analysis in presence of gamma-33P-ATP. It is filed as cell-free. The essentials: as §2
Assay [6] can be described thus: Inhibition of pig GSK-3 by radiometric protein kinase assay. More on the design: species or system Sus scrofa. The essentials: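 Native affinity-purified porcine GSK-3 in the radiometric assay: 40 μM GS-1 peptide, 15 μM γ-33P-ATP, pH 7.5 Tris/MgCl2/EGTA/DTT/heparin/BSA buffer, 30 min at 30 °C, P81 filter binding and scintillation counting. IC50 from dose-response curves with triplicate points; top concentration 10 or 100 μM.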

The target in assay [7] is MAP kinase-activated protein kinase 2 (Homo sapiens) (UniProt P49137). As to the kind of experiment: Inhibition of MAPKAP-K2 (unknown origin) at 10 uM. The essentials: as §1
Assay [8] concerns the target Serine/threonine-protein kinase PAK 4 (Homo sapiens) (UniProt O96013). As to the kind of experiment: Inhibition of PAK4 (unknown origin) at 10 uM. The procedure, abridged:
as §1

The target of assay [9] is Dual specificity mitogen-activated protein kinase kinase 1 (Homo sapiens) (UniProt Q02750). As to the kind of experiment: Inhibition of MKK1 (unknown origin) at 10 uM. The procedure, abridged: as §1
The target in assay [10] is T1, Inhibitor of nuclear factor kappa-B kinase subunit epsilon (Homo sapiens) (UniProt Q14164).
T1 sequence (whole entry): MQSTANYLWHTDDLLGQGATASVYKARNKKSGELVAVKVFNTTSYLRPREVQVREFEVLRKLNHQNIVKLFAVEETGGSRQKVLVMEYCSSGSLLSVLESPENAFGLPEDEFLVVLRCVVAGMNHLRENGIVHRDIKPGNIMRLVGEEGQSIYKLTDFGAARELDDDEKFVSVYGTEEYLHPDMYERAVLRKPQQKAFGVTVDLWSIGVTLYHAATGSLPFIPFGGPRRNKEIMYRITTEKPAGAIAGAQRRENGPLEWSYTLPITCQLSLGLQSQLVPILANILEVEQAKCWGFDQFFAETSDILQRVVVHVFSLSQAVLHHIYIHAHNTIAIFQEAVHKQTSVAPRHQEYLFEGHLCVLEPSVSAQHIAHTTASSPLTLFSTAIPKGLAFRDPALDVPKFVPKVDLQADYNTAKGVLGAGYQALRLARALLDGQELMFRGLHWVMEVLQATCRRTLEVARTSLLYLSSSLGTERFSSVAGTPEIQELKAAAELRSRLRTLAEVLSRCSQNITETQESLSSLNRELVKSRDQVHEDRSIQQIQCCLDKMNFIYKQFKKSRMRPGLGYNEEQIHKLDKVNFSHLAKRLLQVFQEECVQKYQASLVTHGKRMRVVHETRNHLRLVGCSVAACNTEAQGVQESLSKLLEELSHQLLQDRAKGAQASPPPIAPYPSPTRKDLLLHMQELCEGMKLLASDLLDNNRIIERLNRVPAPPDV
As to the kind of experiment: Inhibition of IKK-epsilon (unknown origin) at 10 uM. The essentials: as §1

Assay [11] in a line: Inhibition of Plasmodium knowlesi recombinant His6-tagged GSK-3 expressed in Escherichia coli using GS-1 peptide as substrate after 30 mins by scintillation counting analysis in presence of gamma-33P-ATP. The procedure, abridged:
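P. knowlesi GSK3 gene in pBAD-Thio-TOPO, expressed in E. coli TOP10 (ampicillin, 37 °C, 0.02% arabinose for 4 h), Ni-NTA purified. Radiometric assay: 40 μM GS-1 peptide in buffer A pH 7.5 (MgCl2, EGTA, DTT, heparin, BSA) with 15 μM γ-33P-ATP, 30 min at 30 °C. P81 filter binding, scintillation counting. IC50 from triplicate dose-response curves.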

A short description of assay [12]: Inhibition of Cryptosporidium parvum recombinant His6-tagged GSK-3 expressed in Escherichia coli using GS-1 peptide as substrate after 30 mins by scintillation counting analysis in presence of gamma-33P-ATP. The procedure, abridged:
as §2

A short description of assay [13]: Inhibition of Trypanosoma cruzi GSK-3.
In assay [14] the target is Mitogen-activated protein kinase 11 (Homo sapiens) (UniProt Q15759). As to the kind of experiment: Inhibition of P38beta MAPK (unknown origin) at 10 uM. The essentials: as §1
Assay [15] relates to Plasmodium falciparum. Briefly: Antiplasmodial activity against Plasmodium falciparum at 15 uM after 72 hrs by luciferase reporter gene assay. The format is functional. The essentials: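 NF54:LUC P. falciparum erythrocytic stages (luciferase under hrp2 promoter) at 3% parasitemia, 25% hematocrit; compounds in RPMI-1640 with 1% DMSO, triplicate wells; untreated, DMSO-only and non-luciferase NF54 blank wells. […] Bright-Glo lysis, luminescence read.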
In general terms: A reporter such as luciferase makes a cellular process visible.

Usually inhibition stands for the drop in the measured response relative to a control, in per cent. In general, IC50 refers to the midpoint of a concentration-inhibition curve.

Chain of Calcium/calmodulin-dependent protein kinase type 1 (Homo sapiens) (Q14012 whole entry, looked up): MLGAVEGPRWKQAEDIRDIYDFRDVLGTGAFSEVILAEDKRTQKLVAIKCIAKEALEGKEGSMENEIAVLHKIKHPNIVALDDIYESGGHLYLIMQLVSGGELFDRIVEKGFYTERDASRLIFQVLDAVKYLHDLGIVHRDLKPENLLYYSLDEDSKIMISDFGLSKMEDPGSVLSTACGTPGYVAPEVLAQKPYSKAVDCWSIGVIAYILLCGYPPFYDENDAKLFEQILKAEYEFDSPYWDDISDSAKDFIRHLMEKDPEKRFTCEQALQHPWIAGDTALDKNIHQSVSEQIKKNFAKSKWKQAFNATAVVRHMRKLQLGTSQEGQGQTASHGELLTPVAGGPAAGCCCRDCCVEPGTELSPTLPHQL
Chain of Mitogen-activated protein kinase 11 (Homo sapiens) (Q15759 whole entry): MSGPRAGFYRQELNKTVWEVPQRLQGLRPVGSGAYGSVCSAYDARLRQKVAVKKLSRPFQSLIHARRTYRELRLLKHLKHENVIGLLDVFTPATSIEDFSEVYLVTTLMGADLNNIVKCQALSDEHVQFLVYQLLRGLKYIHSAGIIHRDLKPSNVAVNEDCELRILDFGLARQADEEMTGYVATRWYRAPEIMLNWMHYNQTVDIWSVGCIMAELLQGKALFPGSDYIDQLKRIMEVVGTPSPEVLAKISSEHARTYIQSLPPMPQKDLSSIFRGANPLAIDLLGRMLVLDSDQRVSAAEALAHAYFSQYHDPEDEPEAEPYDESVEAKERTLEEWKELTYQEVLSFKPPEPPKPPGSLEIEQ
Chain of Mitogen-activated protein kinase 14 (Homo sapiens) (Q16539 whole entry): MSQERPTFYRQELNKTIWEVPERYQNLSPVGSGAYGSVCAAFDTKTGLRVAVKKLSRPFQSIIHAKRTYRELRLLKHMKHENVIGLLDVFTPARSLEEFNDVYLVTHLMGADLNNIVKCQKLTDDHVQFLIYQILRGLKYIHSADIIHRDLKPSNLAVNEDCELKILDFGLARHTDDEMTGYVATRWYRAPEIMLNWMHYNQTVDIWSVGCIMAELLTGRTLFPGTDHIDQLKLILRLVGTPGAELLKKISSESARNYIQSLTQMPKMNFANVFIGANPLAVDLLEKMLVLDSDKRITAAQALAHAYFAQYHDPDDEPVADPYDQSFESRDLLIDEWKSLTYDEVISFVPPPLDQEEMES
Chain of MAP kinase-activated protein kinase 2 (Homo sapiens) (P49137 whole entry, looked up): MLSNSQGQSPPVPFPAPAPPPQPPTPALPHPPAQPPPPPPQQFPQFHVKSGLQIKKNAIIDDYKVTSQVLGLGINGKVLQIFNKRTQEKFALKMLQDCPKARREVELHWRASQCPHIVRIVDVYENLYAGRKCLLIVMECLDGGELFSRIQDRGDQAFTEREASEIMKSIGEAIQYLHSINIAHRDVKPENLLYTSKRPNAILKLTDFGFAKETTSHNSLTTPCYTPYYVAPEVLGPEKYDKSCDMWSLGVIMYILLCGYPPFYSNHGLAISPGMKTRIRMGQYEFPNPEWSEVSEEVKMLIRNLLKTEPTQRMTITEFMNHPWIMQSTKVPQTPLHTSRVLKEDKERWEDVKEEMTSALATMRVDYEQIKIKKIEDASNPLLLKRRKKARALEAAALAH
Chain of RAC-alpha serine/threonine-protein kinase (Homo sapiens) (P31749 whole entry): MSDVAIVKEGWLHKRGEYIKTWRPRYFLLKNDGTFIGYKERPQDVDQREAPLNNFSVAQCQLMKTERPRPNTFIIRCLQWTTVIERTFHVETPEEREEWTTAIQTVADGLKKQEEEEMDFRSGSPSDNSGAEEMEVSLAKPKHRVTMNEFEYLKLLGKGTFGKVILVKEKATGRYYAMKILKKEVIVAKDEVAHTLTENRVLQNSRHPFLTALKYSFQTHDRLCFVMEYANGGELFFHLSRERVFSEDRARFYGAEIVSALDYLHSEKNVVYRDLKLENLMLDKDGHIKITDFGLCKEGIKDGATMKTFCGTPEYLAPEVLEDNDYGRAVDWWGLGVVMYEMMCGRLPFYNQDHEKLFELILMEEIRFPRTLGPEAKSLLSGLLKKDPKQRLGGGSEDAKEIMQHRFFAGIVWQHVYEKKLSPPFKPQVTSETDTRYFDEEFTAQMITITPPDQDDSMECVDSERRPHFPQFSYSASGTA
Chain of Dual specificity mitogen-activated protein kinase kinase 1 (Homo sapiens) (Q02750 whole entry): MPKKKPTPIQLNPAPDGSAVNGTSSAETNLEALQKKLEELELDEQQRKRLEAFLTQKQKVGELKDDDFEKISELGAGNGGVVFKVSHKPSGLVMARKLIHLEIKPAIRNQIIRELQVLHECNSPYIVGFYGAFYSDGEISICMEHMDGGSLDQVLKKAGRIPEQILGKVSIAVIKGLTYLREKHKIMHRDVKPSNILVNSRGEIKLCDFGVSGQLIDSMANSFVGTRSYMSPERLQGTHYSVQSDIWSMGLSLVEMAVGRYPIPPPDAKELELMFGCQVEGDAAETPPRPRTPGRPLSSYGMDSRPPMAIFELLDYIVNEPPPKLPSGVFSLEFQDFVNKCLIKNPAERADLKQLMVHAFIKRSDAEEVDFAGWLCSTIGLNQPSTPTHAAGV
Chain of Serine/threonine-protein kinase PAK 4 (Homo sapiens) (O96013 whole entry, looked up): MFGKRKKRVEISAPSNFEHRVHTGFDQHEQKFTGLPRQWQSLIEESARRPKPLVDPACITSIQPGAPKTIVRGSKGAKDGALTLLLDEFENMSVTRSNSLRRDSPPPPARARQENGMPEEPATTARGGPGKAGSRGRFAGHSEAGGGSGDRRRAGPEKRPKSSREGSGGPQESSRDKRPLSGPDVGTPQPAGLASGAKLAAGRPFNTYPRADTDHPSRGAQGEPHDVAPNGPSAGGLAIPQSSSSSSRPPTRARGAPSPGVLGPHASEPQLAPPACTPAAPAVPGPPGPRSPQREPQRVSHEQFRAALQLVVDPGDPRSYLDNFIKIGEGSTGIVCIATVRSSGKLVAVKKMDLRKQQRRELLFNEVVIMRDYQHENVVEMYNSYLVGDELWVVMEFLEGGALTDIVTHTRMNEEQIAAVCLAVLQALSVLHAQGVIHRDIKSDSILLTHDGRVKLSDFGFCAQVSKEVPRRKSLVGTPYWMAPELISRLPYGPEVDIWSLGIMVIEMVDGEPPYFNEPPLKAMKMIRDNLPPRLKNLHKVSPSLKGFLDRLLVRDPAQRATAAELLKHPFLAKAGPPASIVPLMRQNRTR

Take `N#Cc1c(N)nc2sc(C(=O)c3cccc(Cl)c3)c(N)c2c1-c1ccccc1Cl`: the inhibition in assay [1] was above 50%; in [3], above 50%; in assay [4] it was above 80%; in assay [7] it was above 50%; in assay [8] it was above 50%; in [9] it was above 50%. In addition, the inhibition in [10] and in assay [14] was above 50% in each case. Besides, the IC50 in assay [2] was 0.48 µM; in assay [5], above 100 µM; in assay [6], above 10 µM; in assay [11] it was 2.45 µM; in [12], above 100 µM; in [13], above 100 µM. In assay [15], this molecule came in with an inhibition at 15 µM of 100%.
